Screening data deposited in PubChem by Sanford-Burnham Center for Chemical Genomics.
SENP7 inh – SENP7 protease inhibitors, primary screen, biochemical, luminescence, uHTS; recombinant SENP7, Z-RLRGG-aminoluciferin luminescence, 40 min; actives 1.5% (n = 330,000); Sentrin-specific protease 7 (Homo sapiens), Q9BQF6; inhibition, % at 5 µM; AID 434973, 2010;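 active means inhibition above about 50% at the single test dose, limit read from the data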
SENP8 block-1 – human SENP8 protease inhibitors, primary screen, biochemical, fluorescence, Nedd8 protein substrate, uHTS; AID 602440, 2012; recombinant SENP8; inhibition, % at 20 µM; Sentrin-specific protease 8 (Homo sapiens), Q96LD8; actives 0.64% (n = 360,000); in the data active means inhibition mostly above about 40%, no sharp cut-off; inactive means mostly below about 27%
SENP1 inh – human SENP1 catalytic domain inhibitors, primary screen, biochemical, FRET, uHTS; inhibition, % at 10 µM; recombinant SENP1 catalytic domain, CyPet-SUMO1-YPet FRET cleavage; AID 624204, 2012; actives 0.21% (n = 360,000); Sentrin-specific protease 1 (Homo sapiens), Q9P0U3;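 active means inhibition at least 30% at 10 µM, raw YFP signal under a set limit, fluorescence ratio 0.5 to 1.5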
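Test system: recombinant human SENP1 catalytic domain, His6-tagged / Medium: pH 8 Tris buffer with EDTA, NaCl, BME, BSA, NP40, catalase / Also added: SUMO1 FRET substrate flanked by Cypet and Ypet, 25 nM / Times: 50 min reaction at room temperature / Signal: FRET, CFP and YFP emission / Control set: no-enzyme low control and enzyme-plus-DMSO high control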
SENP6 inh – SENP6 protease inhibitors, primary screen, biochemical, luminescence, uHTS. Sentrin-specific protease 6 (Homo sapiens), Q9GZR1. Recombinant SENP6 catalytic domain, aminoluciferin luminescence. inhibition, % at 10 µM. actives 1.8% (n = 330,000). AID 2599, 2010;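 active means inhibition above about 50% at the single tested dose, limit read from the data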
Target sequence (Q9GZR1 628-1112 limits assumed): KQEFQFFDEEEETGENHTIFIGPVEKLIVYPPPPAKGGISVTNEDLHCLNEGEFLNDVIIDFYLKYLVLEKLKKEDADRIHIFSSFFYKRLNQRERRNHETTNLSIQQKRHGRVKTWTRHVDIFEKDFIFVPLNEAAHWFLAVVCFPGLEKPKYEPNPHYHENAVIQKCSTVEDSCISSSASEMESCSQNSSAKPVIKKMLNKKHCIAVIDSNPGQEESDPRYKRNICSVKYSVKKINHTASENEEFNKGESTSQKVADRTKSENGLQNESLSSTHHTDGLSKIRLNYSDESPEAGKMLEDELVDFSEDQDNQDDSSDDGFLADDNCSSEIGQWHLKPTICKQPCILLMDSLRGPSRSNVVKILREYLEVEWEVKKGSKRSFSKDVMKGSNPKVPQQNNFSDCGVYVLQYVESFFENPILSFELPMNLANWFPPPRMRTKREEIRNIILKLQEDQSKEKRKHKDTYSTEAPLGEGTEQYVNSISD
SENP8 block-2 – SENP8 protease inhibitors, primary screen, biochemical, luminescence; Sentrin-specific protease 8 (Homo sapiens), Q96LD8; purified SENP8, Z-RLRGG-aminoluciferin cleavage; inhibition, % at 10 µM; actives 1.2% (n = 330,000); AID 2540, 2010; in the data active means inhibition above about 50%
SENP8 conf – SENP8 protease inhibitors, retest, confirmation, biochemical, luminescence, single concentration | inhibition, % at 12.5 µM | Recombinant SENP8, Z-RLRGG-aminoluciferin luminescence, 60 min | AID 488912, 2010 | actives 40% (n = 6,200) | shares compounds with SENP7 inh;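 active means mean inhibition across replicates above about 50%, limit read from the data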
SENP6 confirm – SENP6 protease inhibitors, confirmation, biochemical, luminescence, single concentration; shares compounds with SENP7 inh; recombinant SENP6, Z-RLRGG-aminoluciferin luminescence; inhibition, % at 12.5 µM; actives 58% (n = 6,200); AID 488915, 2010
SENP7 conf – SENP7 protease inhibitors, retest, confirmation, biochemical, luminescence, single concentration; actives 69% (n = 6,200); recombinant SENP7, Z-RLRGG-aminoluciferin luminescence, 40 min; shares compounds with SENP7 inh; inhibition, % at 12.5 µM
Casp3 SENP sel – caspase-3 protease inhibitors, confirmation, selectivity assay for SENP inhibitor project, biochemical, single concentration. shares compounds with SENP7 inh. purified caspase-3, Z-DEVD-aminoluciferin luminescence, 60 min. actives 60% (n = 6,200). inhibition, % at 12.5 µM;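 active means mean inhibition above about 50%, limit read from the data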
SENP luc ctr – interferes with luciferase luminescence in SENP counter-screen; shares compounds with SENP7 inh; Pre-incubated SENP8/Z-RLRGG-aminoluciferin, luciferase luminescence interference; inhibition, % at 12.5 µM; actives 39% (n = 6,200);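 active means mean inhibition above about 50% when retested at one dose, limit read from the data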
Large screens that a line does not name were inactive (follow-up assays come after a bar, where shown). Sampled rows, rich in hits. Any-hit rate of the full collection: about 2.5%.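 How the source made its calls, unless noted: active means mean inhibition above about 50% in the one-dose retest (limit read from the data); inactive means the rest.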

CSc1ccccc1NC(=O)Nc1cccc(F)c1	SENP7 inh 83.0, SENP6 inh 85.7, SENP8 block-2 69.3 | SENP8 conf 87.4 | SENP6 confirm 86.2 | SENP7 conf 97.6 | Casp3 SENP sel 79.3 | SENP luc ctr 67.5
CN(C(=O)c1ccc(Br)o1)C1CCCCC1	none
Nc1nn(-c2ccccc2)c(N)c1N=Nc1ccc2c(c1)OCO2	SENP6 inh 62 | SENP8 conf inactive | SENP6 confirm inactive | SENP7 conf 76 | Casp3 SENP sel inactive | SENP luc ctr 61
O=C(CSc1nnc(NC(=O)c2ccccc2F)s1)Nc1ccccc1F	SENP7 inh 61.0, SENP6 inh 80.4, SENP8 block-2 69.2 | SENP8 conf inactive | SENP6 confirm 78.6 | SENP7 conf 90.6 | Casp3 SENP sel 86.7 | SENP luc ctr inactive
O=C(Cc1ccc([N+](=O)[O-])cc1)N1N=C(c2ccncc2)CC1(O)C(F)(F)F (stereo unspecified)	none
O=C1C(C2=C(O)c3ccccc3C2=O)=Nc2ccccc21	SENP8 block-1 60.4, SENP6 inh 89.3, SENP8 block-2 79.0 | SENP8 conf inactive | SENP6 confirm 95.1 | SENP7 conf 99.5 | Casp3 SENP sel 59.6 | SENP luc ctr inactive
C(=N\Nc1ccccc1)/c1nc2ccccc2s1	SENP7 inh 75, SENP8 block-2 58 | SENP8 conf inactive | SENP6 confirm inactive | SENP7 conf 82 | Casp3 SENP sel inactive | SENP luc ctr inactive
Cn1ccc2c(N3CCCCCCC3)cc3c(c21)C1CCC3O1 (stereo unspecified)	none (no result: SENP7 inh, SENP6 inh, SENP8 block-2)
CCOC(=O)COc1ccc(-c2nnc(-c3ccccc3)o2)cc1	SENP7 inh 74, SENP6 inh 79 | SENP8 conf inactive | SENP6 confirm inactive | SENP7 conf 68 | Casp3 SENP sel 72 | SENP luc ctr inactive
COc1ccccc1-n1c(=O)oc2ccc(Cl)cc2c1=O	SENP6 inh 53.0 | SENP8 conf 52.8 | SENP6 confirm 50.2 | SENP7 conf 55.4 | Casp3 SENP sel inactive | SENP luc ctr inactive
CCN(CC)CCC=C(c1cccs1)c1cccs1	none (no result: SENP7 inh, SENP6 inh, SENP8 block-2)
Cc1nc(-c2ccc(Cl)cc2)sc1C(=O)O	SENP7 inh 77, SENP6 inh 81, SENP8 block-2 85 | SENP8 conf 95 | SENP6 confirm 95 | SENP7 conf 101 | Casp3 SENP sel 88 | SENP luc ctr 93
Clc1ccccc1-c1nc(-c2ccc(Br)o2)no1	SENP7 inh 82, SENP6 inh 86, SENP8 block-2 83 | SENP8 conf inactive | SENP6 confirm 85 | SENP7 conf 97 | Casp3 SENP sel 68 | SENP luc ctr 73
Cc1cccc(C(=O)NCCc2ccccc2)c1	none
O=C(Nc1nnc(Cc2ccccc2F)s1)Nc1ccccc1F	SENP7 inh 85 | SENP8 conf inactive | SENP6 confirm inactive | SENP7 conf inactive | Casp3 SENP sel inactive | SENP luc ctr inactive
O=C(CO)c1c[nH]c2ccccc12	none (no result: SENP7 inh, SENP6 inh, SENP8 block-2)
CC(=O)c1cc(O)c2ccccc2c1O	SENP6 inh 60 | SENP8 conf inactive | SENP6 confirm inactive | SENP7 conf inactive | Casp3 SENP sel inactive | SENP luc ctr inactive
CCN(CC)S(=O)(=O)c1ccc(C(=O)NCC(c2ccc(OC)cc2)N2CCOCC2)cc1 (stereo unspecified)	none
